Test results published in ChEMBL document CHEMBL1139624, “Synthesis and evaluation of isatin derivatives as effective SARS coronavirus 3CL protease inhibitors” (Bioorg Med Chem Lett, 2005).

Test system: not listed separately
Experiment: In vitro inhibitory concentration against Trypsin (serine protease)
Settings: not given
How it was run: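 Trypsin counter-screen run with 9 nM enzyme and 200 μM substrate.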
`O=C1C(=O)N(Cc2cc3ccccc3s2)c2c(Br)cccc21` gave an IC50 of 362 µM.
`O=C1C(=O)N(Cc2cc3ccccc3s2)c2ccc(I)cc21` showed an IC50 of 243 µM.

Target: T1, Replicase polyprotein 1a (Severe acute respiratory syndrome-related coronavirus, UniProt P0C6U8)
Experiment: In vitro inhibitory concentration SARS coronavirus main protease (SARS CoV 3C-like protease)
Settings: not given
With `O=C1C(=O)N(Cc2cc3ccccc3s2)c2c(Br)cccc21` the IC50 was 0.98 µM.

Target: T1, Replicase polyprotein 1a
Experiment: In vitro inhibitory concentration against SARS coronavirus main protease (SARS CoV 3C-like protease)
Settings: not given
`Cc1noc(C)c1CN1C(=O)C(=O)c2cc(C#N)ccc21` showed an IC50 of 7.2 µM.
`O=C1C(=O)N(Cc2ccc(C(=O)N3CCCCC3)s2)c2ccc(I)cc21` gave an IC50 of 17.5 µM.
`O=C1C(=O)N(Cc2cc3ccccc3s2)c2cccc(Cl)c21` gave an IC50 of 11.2 µM.
`O=C1C(=O)N(Cc2cc3ccccc3s2)c2c1cccc2[N+](=O)[O-]` showed an IC50 of 2 µM.
For `O=C(Nc1ccc(Cl)cc1)c1ccc(CN2C(=O)C(=O)c3cc(I)ccc32)s1`, the IC50 was 12.6 µM.
Compound `O=C1C(=O)N(Cc2cc3ccccc3s2)c2ccccc21` has an IC50 of 13.1 µM.
`O=C1C(=O)N(C/C=C/c2cc3ccccc3s2)c2ccc(I)cc21` showed an IC50 of 23.5 µM.
Compound `O=C1C(=O)N(Cc2cc3ccccc3s2)c2ccc(I)cc21` has an IC50 of 0.95 µM.
Work on `O=C1C(=O)N(Cc2ccc(F)cc2Cl)c2ccc(I)cc21` yielded an IC50 of 9.4 µM.
Compound `O=C1C(=O)N(Cc2cc3ccccc3s2)c2ccc(F)cc21` has an IC50 of 4.82 µM.

Target: T1, Replicase polyprotein 1a
Experiment: In vitro inhibitory concentration against SARS coronavirus main protease (SARS CoV 3C-like protease) at 20 uM
Settings: not given
How it was run: (§1)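 FRET assay with 50 nM 3CLpro preincubated 10 min at room temperature with inhibitor at 20 μM in pH 7.5 Tris–HCl/NaCl/EDTA/DTT/β-ME buffer. Percent inhibition was taken from the initial velocity.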
`O=C1C(=O)N(CC2COc3ccccc3O2)c2ccc(I)cc21` (stereo not given) showed an IC50 of 13.5 µM.

Target: Replicase polyprotein 1a (Severe acute respiratory syndrome-related coronavirus) (UniProt P0C6U8)
Experiment: In vitro percent inhibition against SARS coronavirus main protease (SARS CoV 3C-like protease) at 20 uM
Settings: not given
How it was run: as §1
For `O=C1C(=O)N(Cc2cc3ccccc3s2)c2c(Cl)ccc(Cl)c21`, the inhibition was 46%.
In the case of `COc1ccc2c(c1)C(=O)C(=O)N2Cc1cc2ccccc2o1`, the inhibition is reported as 13%.
Compound `Nc1cccc2c1N(Cc1cc3ccccc3s1)C(=O)C2=O` has an inhibition of 31%.
With `Cc1noc(C)c1CN1C(=O)C(=O)c2cc(C(N)=O)ccc21` the inhibition was 25%.
Compound `O=C1C(=O)N(Cc2cc3ccccc3o2)c2ccc([N+](=O)[O-])cc21` has an inhibition of 24%.
`Nc1ccc2c(c1)C(=O)C(=O)N2CC(=O)c1cc2ccccc2s1` showed an inhibition of 40%.
For `Cc1cc2c(c([N+](=O)[O-])c1)N(CC(=O)c1cc3ccccc3s1)C(=O)C2=O`, the inhibition was 40%.
With `Cc1cc2c(c([N+](=O)[O-])c1)N(Cc1cc3ccccc3s1)C(=O)C2=O` the inhibition was 39%.
With `O=C(Nc1ccc(F)cc1F)c1ccc(CN2C(=O)C(=O)c3cc(I)ccc32)s1` the inhibition was 32%.
Compound `O=C(Nc1ccc(F)cc1)c1ccc(CN2C(=O)C(=O)c3cc(I)ccc32)s1` has an inhibition of 46%.
Work on `COc1ccc2c(c1)C(=O)C(=O)N2Cc1cc2ccccc2s1` yielded an inhibition of 27%.
Work on `CC(C)NC(=O)c1ccc(CN2C(=O)C(=O)c3cc(I)ccc32)s1` yielded an inhibition of 47%.
Compound `O=C(NC1CCCCC1)c1ccc(CN2C(=O)C(=O)c3cc(I)ccc32)s1` has an inhibition of 36%.

Target: Replicase polyprotein 1a (Severe acute respiratory syndrome-related coronavirus) (UniProt P0C6U8)
Experiment: In vitro percent inhibition against SARS coronavirus main protease (SARS CoV 3C-like protease)
Settings: concentration not given here
How it was run: as §1
Work on `O=C1C(=O)N(Cc2cc3ccccc3o2)c2ccc(I)cc21` yielded an inhibition of 13%.

Test system: not listed separately
Experiment: In vitro inhibitory concentration against Papain (cysteine protease)
Set-up: species or system Carica papaya
Settings: not given
In the case of `O=C1C(=O)N(Cc2cc3ccccc3s2)c2c(Br)cccc21`, the IC50 is reported as 103 µM.
With `O=C1C(=O)N(Cc2cc3ccccc3s2)c2ccc(I)cc21` the IC50 was 87.2 µM.
